Test results: the M2OR odorant receptor database
Substitutions are numbered along the chain they refer to.

Assays:
Conditions in all cases: stereoisomer not certain
[1] = target: T1, OR4N4 (Homo sapiens) (UniProt Q8N0Y3)
T1 sequence (whole entry): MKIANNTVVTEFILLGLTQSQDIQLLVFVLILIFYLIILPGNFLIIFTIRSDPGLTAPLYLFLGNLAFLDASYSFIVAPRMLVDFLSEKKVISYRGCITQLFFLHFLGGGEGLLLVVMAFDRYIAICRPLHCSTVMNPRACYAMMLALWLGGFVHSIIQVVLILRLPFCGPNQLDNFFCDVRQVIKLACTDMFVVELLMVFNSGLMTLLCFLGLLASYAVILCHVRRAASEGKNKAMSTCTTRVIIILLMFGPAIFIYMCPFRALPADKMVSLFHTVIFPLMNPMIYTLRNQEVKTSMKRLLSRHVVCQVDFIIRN
Summary of the method: (§1)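 Each entry records the cell line, G-protein, co-transfected protein and tags used. Methods varied with the source, often transient luciferase assays in mammalian cell lines. A receptor–molecule pair is called responsive (active) if the original authors judged its signal statistically different from baseline and non-responsive (inactive) otherwise.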

[2] = target: T2, OR4N5 (Homo sapiens) (UniProt Q8IXE1)
T2 sequence (whole entry): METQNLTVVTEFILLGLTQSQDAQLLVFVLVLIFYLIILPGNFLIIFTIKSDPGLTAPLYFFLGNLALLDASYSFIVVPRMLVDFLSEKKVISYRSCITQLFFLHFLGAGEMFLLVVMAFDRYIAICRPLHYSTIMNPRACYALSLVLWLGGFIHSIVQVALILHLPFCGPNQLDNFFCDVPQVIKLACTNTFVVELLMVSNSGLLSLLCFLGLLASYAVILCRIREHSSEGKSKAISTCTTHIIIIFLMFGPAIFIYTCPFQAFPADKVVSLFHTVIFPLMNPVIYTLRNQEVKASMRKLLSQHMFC
Summary of the method: as §1

[3] = target: T3, OR4P4 (Homo sapiens) (UniProt Q8NGL7)
T3 sequence (whole entry): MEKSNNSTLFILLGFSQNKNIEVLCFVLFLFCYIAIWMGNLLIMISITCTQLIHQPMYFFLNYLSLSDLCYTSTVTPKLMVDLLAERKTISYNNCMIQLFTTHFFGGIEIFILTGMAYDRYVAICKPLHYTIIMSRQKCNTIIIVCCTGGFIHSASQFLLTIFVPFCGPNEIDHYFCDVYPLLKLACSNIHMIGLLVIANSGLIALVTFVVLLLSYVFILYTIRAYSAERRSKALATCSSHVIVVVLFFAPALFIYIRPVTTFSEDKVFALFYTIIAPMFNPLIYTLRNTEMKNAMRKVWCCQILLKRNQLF
Summary of the method: as §1

[4] = target: T4, OR4Q3 (Homo sapiens) (UniProt Q8NH05)
T4 sequence (whole entry): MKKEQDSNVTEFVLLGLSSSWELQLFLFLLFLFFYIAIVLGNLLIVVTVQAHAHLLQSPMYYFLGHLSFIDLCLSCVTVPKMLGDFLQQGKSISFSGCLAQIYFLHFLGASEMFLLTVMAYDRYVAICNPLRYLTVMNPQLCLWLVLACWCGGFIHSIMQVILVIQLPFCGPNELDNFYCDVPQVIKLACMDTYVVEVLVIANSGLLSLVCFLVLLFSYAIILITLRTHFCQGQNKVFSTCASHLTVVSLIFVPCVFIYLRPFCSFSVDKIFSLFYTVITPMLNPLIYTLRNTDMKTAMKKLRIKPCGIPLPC
Summary of the method: as §1

[5] = target: T5, OR4S1 (Homo sapiens) (UniProt Q8NGB4)
T5 sequence (whole entry): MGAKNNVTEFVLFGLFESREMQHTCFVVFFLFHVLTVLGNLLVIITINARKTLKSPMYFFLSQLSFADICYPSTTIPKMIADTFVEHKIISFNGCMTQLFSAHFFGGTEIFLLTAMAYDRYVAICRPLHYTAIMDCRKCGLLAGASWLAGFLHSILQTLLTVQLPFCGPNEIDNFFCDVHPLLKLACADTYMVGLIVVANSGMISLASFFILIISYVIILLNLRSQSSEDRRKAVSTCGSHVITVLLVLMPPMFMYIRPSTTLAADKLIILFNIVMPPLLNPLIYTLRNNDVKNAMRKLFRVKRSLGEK
Summary of the method: as §1

[6] = target: T6, OR4S2 (Homo sapiens) (UniProt Q8NH73)
T6 sequence (whole entry): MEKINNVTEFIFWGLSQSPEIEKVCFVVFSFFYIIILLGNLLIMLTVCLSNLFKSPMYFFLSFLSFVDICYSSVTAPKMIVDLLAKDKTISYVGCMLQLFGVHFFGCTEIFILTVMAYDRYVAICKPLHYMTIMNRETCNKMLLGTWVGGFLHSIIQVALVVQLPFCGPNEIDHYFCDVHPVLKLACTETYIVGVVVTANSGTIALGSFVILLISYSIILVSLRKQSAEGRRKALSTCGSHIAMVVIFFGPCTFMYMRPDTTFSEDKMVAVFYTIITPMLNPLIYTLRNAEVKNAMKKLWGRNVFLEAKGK
Summary of the method: as §1

[7] = target: T7, OR4X1 (Homo sapiens) (UniProt Q8NH49)
T7 sequence (whole entry): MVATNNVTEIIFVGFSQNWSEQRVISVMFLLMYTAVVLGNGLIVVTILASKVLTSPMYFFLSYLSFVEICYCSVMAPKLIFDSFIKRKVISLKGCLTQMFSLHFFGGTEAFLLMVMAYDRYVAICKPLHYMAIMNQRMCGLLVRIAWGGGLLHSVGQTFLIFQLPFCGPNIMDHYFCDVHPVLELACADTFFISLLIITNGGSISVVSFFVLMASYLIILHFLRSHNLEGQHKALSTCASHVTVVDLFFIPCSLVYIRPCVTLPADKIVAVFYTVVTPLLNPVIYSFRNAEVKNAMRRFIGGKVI
Summary of the method: as §1

[8] = target: T8, OR4X2 (Homo sapiens) (UniProt Q8NGF9)
T8 sequence (whole entry): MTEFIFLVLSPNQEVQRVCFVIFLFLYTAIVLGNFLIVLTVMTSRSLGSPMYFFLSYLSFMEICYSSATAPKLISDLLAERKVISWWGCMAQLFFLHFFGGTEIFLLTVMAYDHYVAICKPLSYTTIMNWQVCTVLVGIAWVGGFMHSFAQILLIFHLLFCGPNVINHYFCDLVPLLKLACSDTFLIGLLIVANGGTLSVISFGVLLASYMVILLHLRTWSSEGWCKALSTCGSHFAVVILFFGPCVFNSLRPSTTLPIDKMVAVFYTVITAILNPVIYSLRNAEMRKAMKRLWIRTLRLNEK
Summary of the method: as §1

[9] = target: T9, OR51A2 (Homo sapiens) (UniProt Q8NGJ7)
T9 sequence (whole entry): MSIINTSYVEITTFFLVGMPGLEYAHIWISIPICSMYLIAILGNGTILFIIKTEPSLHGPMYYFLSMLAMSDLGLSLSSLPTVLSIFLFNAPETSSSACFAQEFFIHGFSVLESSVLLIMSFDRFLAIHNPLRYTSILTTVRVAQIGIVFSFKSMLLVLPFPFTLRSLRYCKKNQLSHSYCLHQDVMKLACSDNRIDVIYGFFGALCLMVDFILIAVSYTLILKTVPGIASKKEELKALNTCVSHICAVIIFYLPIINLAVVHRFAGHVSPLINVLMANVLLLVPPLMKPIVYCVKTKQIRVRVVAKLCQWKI
Summary of the method: as §1

[10] = target: T10, OR51A4 (Homo sapiens) (UniProt Q8NGJ6)
T10 sequence (whole entry): T9 sequence (whole entry) with G59E, T94I, S97N, S167N, P227L, E235Q, G267R, M288T, K289N, W311R
Summary of the method: as §1

[11] = target: T11, OR51A7 (Homo sapiens) (UniProt Q8NH64)
T11 sequence (whole entry): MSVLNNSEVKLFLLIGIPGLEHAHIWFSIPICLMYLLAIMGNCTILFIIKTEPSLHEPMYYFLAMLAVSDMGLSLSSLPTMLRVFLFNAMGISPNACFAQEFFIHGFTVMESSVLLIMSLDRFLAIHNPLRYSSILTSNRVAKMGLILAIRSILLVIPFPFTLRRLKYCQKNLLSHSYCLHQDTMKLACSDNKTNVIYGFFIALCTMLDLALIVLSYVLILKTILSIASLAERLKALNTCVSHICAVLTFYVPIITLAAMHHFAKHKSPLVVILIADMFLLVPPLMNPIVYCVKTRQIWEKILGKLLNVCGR
Summary of the method: as §1

[12] = target: T12, OR51B2 (Homo sapiens) (UniProt Q9Y5P1)
T12 sequence (whole entry): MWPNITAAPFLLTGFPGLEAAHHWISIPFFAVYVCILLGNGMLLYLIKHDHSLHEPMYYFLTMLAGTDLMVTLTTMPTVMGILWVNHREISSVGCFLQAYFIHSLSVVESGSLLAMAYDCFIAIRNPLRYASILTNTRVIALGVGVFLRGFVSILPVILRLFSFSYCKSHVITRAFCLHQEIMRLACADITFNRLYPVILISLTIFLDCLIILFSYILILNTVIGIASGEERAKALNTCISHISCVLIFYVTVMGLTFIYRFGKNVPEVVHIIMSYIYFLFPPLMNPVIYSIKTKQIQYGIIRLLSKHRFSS
Summary of the method: as §1

[13] = target: T13, OR51B4 (Homo sapiens) (UniProt Q9Y5P0)
T13 sequence (whole entry): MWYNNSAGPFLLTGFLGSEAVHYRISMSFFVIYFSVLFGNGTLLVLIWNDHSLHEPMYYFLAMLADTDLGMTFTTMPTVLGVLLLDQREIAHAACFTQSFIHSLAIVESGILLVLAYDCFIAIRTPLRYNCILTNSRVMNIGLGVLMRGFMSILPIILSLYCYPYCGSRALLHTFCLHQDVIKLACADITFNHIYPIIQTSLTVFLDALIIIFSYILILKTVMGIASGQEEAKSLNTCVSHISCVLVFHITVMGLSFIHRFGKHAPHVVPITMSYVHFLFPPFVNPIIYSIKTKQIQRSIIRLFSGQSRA
Summary of the method: as §1

[14] = target: T14, OR51B5 (Homo sapiens) (UniProt Q9H339)
T14 sequence (whole entry): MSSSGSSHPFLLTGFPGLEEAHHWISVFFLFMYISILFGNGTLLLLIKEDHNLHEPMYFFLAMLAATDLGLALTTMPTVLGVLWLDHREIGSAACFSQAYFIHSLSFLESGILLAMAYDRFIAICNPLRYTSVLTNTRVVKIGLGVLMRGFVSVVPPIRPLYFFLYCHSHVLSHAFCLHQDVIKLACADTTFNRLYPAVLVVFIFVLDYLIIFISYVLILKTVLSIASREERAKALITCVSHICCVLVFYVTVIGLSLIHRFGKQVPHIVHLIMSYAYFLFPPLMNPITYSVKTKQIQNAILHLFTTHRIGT
Summary of the method: as §1

[15] = target: T15, OR51B6 (Homo sapiens) (UniProt Q9H340)
T15 sequence (whole entry): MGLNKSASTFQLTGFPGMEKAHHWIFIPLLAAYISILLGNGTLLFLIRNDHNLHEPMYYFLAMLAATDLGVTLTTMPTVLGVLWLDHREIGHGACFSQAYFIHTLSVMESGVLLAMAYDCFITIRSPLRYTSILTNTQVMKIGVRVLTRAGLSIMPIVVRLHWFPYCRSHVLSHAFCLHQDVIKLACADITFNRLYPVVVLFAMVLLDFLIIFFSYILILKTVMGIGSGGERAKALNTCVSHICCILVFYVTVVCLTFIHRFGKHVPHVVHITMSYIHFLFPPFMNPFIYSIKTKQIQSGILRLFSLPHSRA
Summary of the method: as §1

[16] = tested on: T16, OR4N2
T16 sequence (whole entry): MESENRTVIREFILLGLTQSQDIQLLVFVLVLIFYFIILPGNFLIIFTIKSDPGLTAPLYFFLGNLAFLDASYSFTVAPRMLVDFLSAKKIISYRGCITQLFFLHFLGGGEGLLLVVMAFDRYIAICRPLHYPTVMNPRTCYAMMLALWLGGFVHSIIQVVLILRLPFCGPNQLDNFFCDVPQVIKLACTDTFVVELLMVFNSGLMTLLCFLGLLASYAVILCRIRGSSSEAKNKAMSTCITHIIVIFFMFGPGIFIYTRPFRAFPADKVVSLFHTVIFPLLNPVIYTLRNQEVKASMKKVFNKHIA
Summary of the method: as §1

[17] = tested on: T17, OR4Q3 T135A
T17 sequence (whole entry): T4 sequence (whole entry) with T135A
Summary of the method: as §1

[18] = tested on: OR4N2; remark: listed apart in the source
Summary of the method: as §1
Target sequence in this assay (as listed by the source): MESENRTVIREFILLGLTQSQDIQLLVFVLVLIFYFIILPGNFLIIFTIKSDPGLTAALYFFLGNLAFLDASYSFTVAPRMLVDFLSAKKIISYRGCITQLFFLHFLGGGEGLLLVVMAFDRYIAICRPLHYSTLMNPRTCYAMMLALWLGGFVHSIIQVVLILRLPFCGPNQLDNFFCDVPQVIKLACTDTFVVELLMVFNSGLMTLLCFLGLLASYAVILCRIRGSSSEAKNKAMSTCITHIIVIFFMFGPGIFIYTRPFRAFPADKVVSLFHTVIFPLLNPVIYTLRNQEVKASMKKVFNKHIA

Measured: odorant receptor agonist call

CCCCCC(S)C(C)CO (configuration not stated)
not listed: [16] | [17] | [18]
inactive: all other assays above

CCCC(S)CCOC(C)=O (configuration not stated)
not listed: [18]
inactive: all other assays above

CCCCCCCC(=O)[O-].[H+]
inactive: [14]

O=c1ccc2ccccc2o1
inactive: [18] | [16] | [14]

C=C1CCC2CC1C2(C)C (configuration not stated)
inactive: [14]
